An excerpt weighted towards active compounds, which were near 4.8% of everything screened.
GRIN3A LBD mod: modulates the human NR3A ligand-binding domain. 340,000 compounds, 2.5% hits. Tm shift relative to glycine control, % at 25 µM. NR3A LBD differential scanning fluorimetry, Tm shift; 0% = protein alone, 100% = glycine-bound protein;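 active means melting temperature shift of at least 10% of the positive control shift, at one fixed dose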
PAFAH1B2 FP inh: PAFAH1B2 (human) inhibition | P68402 | recombinant PAFAH1B2, FP-rhodamine activity probe, fluorescence polarization | 340,000 compounds, 1.2% hits | AID 492953 | inhibition, % at 3.39 µM;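 active means inhibition above the mean of all tested compounds plus 3 SD, cut at about 24% in these data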;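 further: 0% = enzyme with DMSO and 100% = wells lacking PAFAH1B2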
pPAFAH FP inh: pPAFAH (human) enzyme inhibition; recombinant pPAFAH, FP-rhodamine probe fluorescence polarization; inhibition, % at 3.39 µM; 330,000 compounds, 1.5% hits; AID 463082;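 active means inhibition above the mean inhibition across the screen plus 3 SD, cut at about 25% in these data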;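 further: inhibitors block binding of the rhodamine activity-based probe so polarization drops; 0% = enzyme with DMSO and 100% = wells lacking pPAFAH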
Target sequence (Q13093 whole entry, looked up): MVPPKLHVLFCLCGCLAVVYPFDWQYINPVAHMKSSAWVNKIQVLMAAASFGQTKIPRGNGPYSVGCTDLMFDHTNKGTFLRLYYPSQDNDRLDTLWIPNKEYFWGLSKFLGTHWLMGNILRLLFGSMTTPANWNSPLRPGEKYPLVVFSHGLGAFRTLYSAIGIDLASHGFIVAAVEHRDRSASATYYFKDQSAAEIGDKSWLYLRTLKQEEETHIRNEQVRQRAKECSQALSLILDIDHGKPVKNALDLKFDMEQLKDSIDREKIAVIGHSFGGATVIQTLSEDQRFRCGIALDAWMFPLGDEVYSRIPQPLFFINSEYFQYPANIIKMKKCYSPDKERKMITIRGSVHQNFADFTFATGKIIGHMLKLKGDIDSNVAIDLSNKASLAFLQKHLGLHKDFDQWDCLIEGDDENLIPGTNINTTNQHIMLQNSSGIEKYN
UCH37 DUB inh: blocks the human deubiquitinase UCH37; Q9Y5K5; purified proteasome/UCH37, Ub-AMC cleavage fluorescence; inhibition, % (test concentration not listed); 330,000 compounds, 0.33% hits; AID 588478;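 active means mean inhibition over replicate wells above about 20%, limit read from the data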;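 further: 0% = compound-free wells with enzyme and 100% = wells lacking proteasome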
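System: Proteasome-associated human UCH37 deubiquitinase; Input: 0.15 nM proteasome in added enzyme buffer; Also added: Ub-AMC substrate from 1 µM stock; Incubation: 30 min compound-proteasome preincubation then 25 min substrate reaction, room temperature; Detection: fluorescence, ex 355 nm, em 460 nm; Read-out: % inhibition of Ub-AMC cleavage fluorescence; Benchmarks: no-proteasome and no-compound wells.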
PAFAH2 inh: PAFAH2 (human) inhibition; Q99487; recombinant PAFAH2, FP-rhodamine activity probe, fluorescence polarization; inhibition, % at 3.39 µM; 340,000 compounds, 0.99% hits;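 active means inhibition above the mean over all tested compounds plus 3 SD, cut at about 30% in these data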;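 further: inhibitors block probe labeling of enzyme so polarization drops; 0% = enzyme with DMSO and 100% = wells lacking PAFAH2 protein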
PAFAH1B3 FP inh: PAFAH1B3 (human) inhibition; 340,000 compounds, 0.28% hits; AID 492972; Q15102; inhibition, % at 3.39 µM; recombinant PAFAH1B3, FP-rhodamine probe, fluorescence polarization;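 active means inhibition above the screen-wide average of all tested compounds plus 3 SD, cut at about 25% in these data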;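 further: 0% = enzyme with DMSO only and 100% = wells lacking PAFAH1B3 protein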
Target sequence (Q15102 whole entry, looked up): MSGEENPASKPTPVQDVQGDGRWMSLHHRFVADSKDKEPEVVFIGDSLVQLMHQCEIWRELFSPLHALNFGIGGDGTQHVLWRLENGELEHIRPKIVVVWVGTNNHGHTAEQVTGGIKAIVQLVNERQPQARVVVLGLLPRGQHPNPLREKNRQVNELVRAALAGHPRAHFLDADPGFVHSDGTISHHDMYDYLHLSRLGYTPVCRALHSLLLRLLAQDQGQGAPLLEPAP
The depositor's hits bear a star; i = inactive; . = not tested or not shown.

SMILES	GRIN3A LBD mod	PAFAH1B2 FP inh	pPAFAH FP inh	UCH37 DUB inh	PAFAH2 inh	PAFAH1B3 FP inh
COc1ccc(C(=O)CC(=O)c2ccccc2O)cc1OC	15.2*	2.3	3.4	-6.3	-0.4	3.8
COc1ccc(OC)c(CCNC(=O)c2ccc3c(=O)[nH]c4c(C(=O)NC(C)C)sc(=S)n4c3c2)c1	-5.8	24.3*	22.0	12.3	60.1*	20.7
COc1ccc([N+](=O)[O-])cc1NC(=O)C1CCCCC1C(=O)O (stereo not given)	18.0*	-0.8	-3.5	3.9	2.5	11.0
CC(=O)Nc1ccc2c(c1)C(=O)c1cccc(C(=O)O)c1-2	14.0*	1.9	.	.	6.4	4.8
CC1=NN(c2nc(-c3ccc(F)cc3)cs2)C(=O)C1	2.6	5.4	30.3*	2.1	13.9	3.9
COc1ccc(NC(=O)CC2C(=O)N(c3cccc(OC)c3)C(=O)N2CCC(C)C)cc1 (stereo not given)	11.2*	2.3	5.3	-0.9	-5.1	3.7
O=C(CCC(=O)OCC(=O)c1ccccc1)Nc1cccc(Cl)c1	23.7*	-4.7	6.8	2.0	-0.6	12.4
O=C(NCc1ccncc1)C(=O)NN=Cc1ccccc1OCc1ccccc1	.	.	.	3.8	.	.
c1ccc2cc(-c3cc4ccccn4c3)ccc2c1	-3.9	5.2	27.8*	-8.3	14.7	9.2
Clc1cccc(-c2ccc(C=Nn3cnnc3)o2)c1Cl	.	.	.	5.1	.	.
CC(=O)c1ccc(N2Cc3ccccc3C2=NC(=O)Nc2ccc(Cl)cc2)cc1	.	.	.	-57.9	.	.
CC1(C)CC(=O)C2=C(C1)N(Cc1ccco1)C(=O)C2(NC(=O)c1cccnc1)C(F)(F)F (stereo not given)	-1.6	5.2	4.2	-0.9	5.2	5.8
COc1ccc(Nc2cc(Nc3cccc(OC)c3)ncn2)cc1	27.4*	-1.4	2.5	1.0	9.9	10.6
CCOc1cc(/C=C2\C(=O)N(c3ccc(C(N)=O)cc3)N=C2C)ccc1OC(=O)c1cccs1	-0.1	5.7	4.1	2.0	3.8	3.0
COc1ccc(N2C3=C(CC4=C2CC(C)(C)CC4=O)C(=O)CC(C)(C)C3)cc1	-2.1	2.5	6.4	-345.3	-0.5	0.0
CCNCc1ccccc1OCc1ccccc1	-0.3	3.2	-2.8	2.5	-0.7	7.7
O=C(/C(=N\Nc1ccc(Br)cc1)Sc1nnnn1-c1ccccc1)c1ccccc1	20.1*	19.8	-0.4	.	7.6	10.5
C/C(C=NNC(=O)c1cc(-c2ccc(Cl)cc2)nc2ccccc12)=C\c1ccco1	.	.	.	0.2	.	.
CCCn1c(=O)c(C(=O)N/N=C/c2ccc(F)cc2)c(O)c2ccccc21	19.5*	8.7	-4.5	.	-6.2	10.2
N#Cc1c(Nc2ccccc2)sc(C(=O)C2CC2)c1N	-0.4	28.4*	8.3	4.9	0.6	5.8
COc1ccc(C=NNC(=O)c2ccc(O)cc2O)cc1CSc1ccccn1	.	.	.	-48.2	.	.
COC(=O)c1ccc(/C(O)=C(\C#N)c2nc3ccccc3s2)cc1	-5.5	22.9	8.7	.	8.1	3.5
Cc1nn(Cc2ccccc2)c(Cl)c1/C=N/NC(=O)CNc1cccc(C(F)(F)F)c1	27.1*	-1.6	2.1	.	-0.1	8.9
CCC(=O)Nc1cccc(C(=O)OCC(=O)c2ccccc2Cl)c1	-0.1	-1.0	3.3	3.3	40.9*	4.8
O=C(NNS(=O)(=O)c1ccccc1)c1ccccc1-n1cccc1	0.4	3.4	-4.6	0.9	8.9	4.7
SMILES	GRIN3A LBD mod	PAFAH1B2 FP inh	pPAFAH FP inh	UCH37 DUB inh	PAFAH2 inh	PAFAH1B3 FP inh
Cc1ccc(/C(=N\O)c2oc3c(C)c4oc(=O)cc(C)c4cc3c2C)cc1	-0.6	-7.9	-9.5	.	-24.0	-3.8
CCOC(=O)/C(N=Nc1ccc(C(=O)O)cc1[N+](=O)[O-])=C(\C)O	0.6	9.5	2.1	23.3*	-1.3	6.7
CCOC(=O)C1CCN(C(=O)Cn2nc(C)n3c(cc4cc(C)ccc43)c2=O)CC1	-2.6	1.6	-5.0	-19.1	2.2	1.1
Cn1nc(CC(=O)NCc2ccc(C(F)(F)F)cc2)c2ccccc2c1=O	-4.3	-0.1	10.5	1.7	-6.8	5.8
Cc1ccc(NS(=O)(=O)c2cccs2)c(C)c1	-1.6	4.0	27.6*	6.6	-12.1	4.0
CC(=O)Nc1ccc(NC2=C/C(=N/S(=O)(=O)c3cccs3)c3ccccc3C2=O)cc1	-3.0	.	30.7*	.	.	.
CCC(C(=O)N1CCOCC1)n1nc(C)n2c(cc3cc(C)ccc32)c1=O (stereo not given)	10.8*	4.7	-0.8	-21.1	3.6	6.0
COc1ccc(NC(=O)Nc2ccc3oc(C)nc3c2)cc1	25.5*	4.9	4.1	1.5	3.6	8.9
O=C(Cc1ccccc1)Nc1cccc([N+](=O)[O-])c1	-2.8	-0.5	3.5	1.7	4.0	3.2
COc1cccc(NC(=O)CN(C)C(=O)c2cc(-c3cccc(Br)c3)nc3ccccc23)c1	18.2*	-4.0	0.3	2.4	-12.2	-14.1
O=C(COC(=O)c1cccc(NS(=O)(=O)/C=C/c2ccccc2)c1)Nc1ccccc1OC(F)F	18.6*	-0.7	14.2	4.8	4.1	-4.1
O=C(Nc1cccnc1)Nc1cccc([N+](=O)[O-])c1	7.3	3.3	8.1	1.4	-3.2	4.7
CC(/C=C/c1ccc(N(C)C)cc1)=N/N=C1/NC(=O)CC(C(=O)Nc2ccccc2)S1 (stereo not given)	.	.	.	0.3	.	.
Cc1ccc(NC(=O)c2ccc(NCc3ccco3)c([N+](=O)[O-])c2)cc1Cl	15.0*	-1.6	2.9	4.8	-1.1	1.8
CCCCCn1c(=O)c(C(=O)OCC)c(O)c2ccccc21	-0.5	2.4	-5.3	1.6	-2.4	15.6
O=C(NN=Cc1ccc([N+](=O)[O-])o1)c1cn2ccc3ccccc3c2n1	.	.	.	2.4	.	.
NC(Cc1ccc([N+](=O)[O-])cc1)=NOC(=O)c1ccc([N+](=O)[O-])cc1	.	.	.	-3.8	.	.
CC(=NNC(=O)c1nnn(-c2nonc2N)c1CN1CCC(C)CC1)c1cccc(Br)c1	.	.	.	7.1	.	.
Clc1cccc(CSc2nnc(-c3c[nH]c4ccccc34)o2)c1	15.7*	-4.5	2.5	1.9	1.0	3.5
CNC(=S)NN=Cc1ccc(-c2cc([N+](=O)[O-])ccc2Cl)o1	.	.	.	5.6	.	.
CCOc1ccc(Br)cc1C(C)=NNC1=NCCN1	.	.	.	3.2	.	.
FC(F)Oc1ccc(NC(=S)NCc2ccccc2)cc1	3.8	4.4	-0.3	2.5	-0.1	4.3
COc1ccc(/C=N/NC(=O)c2[nH]nc3c2CCc2ccccc2-3)cc1OC	33.6*	-3.5	9.3	.	-2.7	-2.0
O=C(NN=Cc1ccccc1C(=O)O)c1cccc(S(=O)(=O)N2CCOCC2)c1	.	.	.	1.5	.	.
CC(=O)Nc1ccc2c(c1)Cc1cc(N3C(=O)C=CC3=O)ccc1-2	24.0*	-5.6	.	3.3	-22.9	-11.7
SMILES	GRIN3A LBD mod	PAFAH1B2 FP inh	pPAFAH FP inh	UCH37 DUB inh	PAFAH2 inh	PAFAH1B3 FP inh
O=C(c1ccccc1)c1cnc(Nc2ccc(Cl)c(Cl)c2)s1	29.3*	0.9	1.3	-2.3	-8.9	7.5
CC(=NNC(=O)C1CC1)c1ccc(C)cc1C	.	.	.	6.3	.	.
C=CCn1c(SCc2ccc(F)cc2)nc2c1c(=O)[nH]c(=O)n2C	0.6	5.9	1.1	7.0	2.7	1.1
CC(=NNC(=O)c1cccc(N2CCCC2=O)c1)c1ccc(N)cc1	.	.	.	6.6	.	.
O=c1c(O)c(-c2ccccc2)oc2cc(O)cc(O)c12	11.0*	11.9	6.6	1.3	13.1	22.6
O=C(NN=Cc1ccc([N+](=O)[O-])o1)c1cncc(Br)c1	.	.	.	12.5	.	.
Fc1ccc2nc(Nc3nc4cc5c(cc4s3)OCCO5)sc2c1	3.8	4.4	12.5	-97.3	-14.9	8.0

Compound activity from PubChem.
